Results from article PMC4832855 (Cancer Science, 2016).
Several values for one entry are separate records, joined by “and”; a condition that tells them apart may be missing. Equal values may be shown once.

Tests used:
[1] = system: IGF‐1‐induced tyrosine phosphorylation of IGF‐1R in HT‐29/GFP cells; experiment: In vitro signal transduction assay; type: cell-based, human; conditions: 30 nmol/L, 2 hours
Procedure, shortened: (§1)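 HT-29/GFP colon cancer cells in culture exposed to test compound, then stimulated with human IGF-1 or human insulin; receptor tyrosine phosphorylation and downstream signalling assessed across a concentration series.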

[2] = system: SCID mice; experiment: Hyperglycemia and hyperinsulinemia in mice; type: in vivo, mouse; conditions: oral 10, 20, 40, 80 mg/kg
[3] = target: fms‐like tyrosine kinase‐3 (Homo sapiens, UniProt P36888); experiment: Kinase inhibition profiling at 100 nmol/L; type: biochemical; conditions: read-out: Inhibition at 100 nmol/L
[4] = system: HT‐29/GFP human colon cancer cells; experiment: Anti-proliferative activity; type: cell-based
[5] = target: focal adhesion kinase (Homo sapiens, UniProt Q05397); experiment: Kinase inhibition profiling at 100 nmol/L; type: biochemical; conditions: read-out: Inhibition at 100 nmol/L
[6] = system: IGF‐1‐induced tyrosine phosphorylation of IGF‐R in HT‐29/GFP xenograft; experiment: In vivo signal transduction assay; set-up: species or system mouse; conditions: 40 mg/kg oral, 2 hours before IGF-1
[7] = target: TrkA (Homo sapiens, UniProt P04629); experiment: Kinase inhibition profiling at 100 nmol/L; type: biochemical
Sequence of TrkA (P04629 33-796): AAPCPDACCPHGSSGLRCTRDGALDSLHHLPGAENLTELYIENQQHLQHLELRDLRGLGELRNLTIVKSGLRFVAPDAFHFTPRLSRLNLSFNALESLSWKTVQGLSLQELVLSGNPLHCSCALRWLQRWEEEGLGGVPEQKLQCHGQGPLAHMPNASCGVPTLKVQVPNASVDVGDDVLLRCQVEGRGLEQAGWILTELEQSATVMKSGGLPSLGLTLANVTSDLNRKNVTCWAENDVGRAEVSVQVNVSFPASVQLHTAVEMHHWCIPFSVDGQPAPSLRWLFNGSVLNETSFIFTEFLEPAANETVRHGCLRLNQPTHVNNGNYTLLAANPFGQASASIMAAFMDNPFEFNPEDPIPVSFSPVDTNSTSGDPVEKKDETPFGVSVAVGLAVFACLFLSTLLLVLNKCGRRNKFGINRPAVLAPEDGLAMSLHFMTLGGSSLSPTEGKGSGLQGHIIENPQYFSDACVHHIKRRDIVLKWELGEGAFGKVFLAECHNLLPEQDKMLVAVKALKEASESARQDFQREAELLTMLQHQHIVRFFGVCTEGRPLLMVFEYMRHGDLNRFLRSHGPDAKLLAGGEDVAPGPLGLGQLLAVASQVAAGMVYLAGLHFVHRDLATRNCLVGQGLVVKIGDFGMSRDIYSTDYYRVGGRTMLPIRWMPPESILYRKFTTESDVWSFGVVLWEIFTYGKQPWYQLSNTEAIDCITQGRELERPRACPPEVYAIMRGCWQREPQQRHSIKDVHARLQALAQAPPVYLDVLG

[8] = target: AurB (Homo sapiens, UniProt Q96GD4); experiment: Kinase inhibition profiling at 100 nmol/L; type: biochemical; conditions: read-out: Inhibition at 100 nmol/L
Sequence of AurB (Q96GD4 whole entry): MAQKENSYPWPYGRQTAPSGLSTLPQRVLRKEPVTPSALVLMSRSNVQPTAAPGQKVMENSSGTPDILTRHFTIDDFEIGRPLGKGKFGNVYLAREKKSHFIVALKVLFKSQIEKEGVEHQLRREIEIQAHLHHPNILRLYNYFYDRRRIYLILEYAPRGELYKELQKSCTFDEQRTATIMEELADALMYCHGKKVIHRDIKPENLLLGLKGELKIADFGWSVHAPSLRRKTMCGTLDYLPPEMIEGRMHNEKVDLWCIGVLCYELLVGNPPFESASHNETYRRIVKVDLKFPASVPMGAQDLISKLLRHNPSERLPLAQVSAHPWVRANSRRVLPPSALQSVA
Sequence of AurB (Q9NQS7 803-916 partner limits assumed): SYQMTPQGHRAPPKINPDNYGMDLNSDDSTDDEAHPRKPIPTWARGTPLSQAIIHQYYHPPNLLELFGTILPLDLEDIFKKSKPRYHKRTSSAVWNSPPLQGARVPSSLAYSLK

[9] = target: IR (Homo sapiens, UniProt P06213); experiment: Kinase inhibition profiling at 100 nmol/L; type: biochemical; conditions: read-out: Inhibition at 100 nmol/L
[10] = system: non‐human primate, rodent; conditions: ref Kyowa Hakko Kirin Co., Tokyo, unpublished data; cited from earlier work
[11] = target: fms‐like tyrosine kinase‐1 (Homo sapiens, UniProt P17948); experiment: Kinase inhibition profiling at 100 nmol/L; type: biochemical; conditions: read-out: Inhibition at 100 nmol/L
[12] = target: kinase insert domain receptor (Homo sapiens, UniProt P35968); experiment: Kinase inhibition profiling at 100 nmol/L; type: biochemical; conditions: read-out: Inhibition at 100 nmol/L
[13] = system: HT‐29/GFP colon cancer xenograft; experiment: HT-29/GFP xenograft model; type: in vivo, mouse; conditions: 40 mg/kg orally once daily for 14 days, SCID mice
[14] = target: Src (Homo sapiens, UniProt P12931); experiment: Kinase inhibition profiling at 100 nmol/L; type: biochemical; conditions: read-out: Inhibition at 100 nmol/L
Sequence of Src (P12931 whole entry): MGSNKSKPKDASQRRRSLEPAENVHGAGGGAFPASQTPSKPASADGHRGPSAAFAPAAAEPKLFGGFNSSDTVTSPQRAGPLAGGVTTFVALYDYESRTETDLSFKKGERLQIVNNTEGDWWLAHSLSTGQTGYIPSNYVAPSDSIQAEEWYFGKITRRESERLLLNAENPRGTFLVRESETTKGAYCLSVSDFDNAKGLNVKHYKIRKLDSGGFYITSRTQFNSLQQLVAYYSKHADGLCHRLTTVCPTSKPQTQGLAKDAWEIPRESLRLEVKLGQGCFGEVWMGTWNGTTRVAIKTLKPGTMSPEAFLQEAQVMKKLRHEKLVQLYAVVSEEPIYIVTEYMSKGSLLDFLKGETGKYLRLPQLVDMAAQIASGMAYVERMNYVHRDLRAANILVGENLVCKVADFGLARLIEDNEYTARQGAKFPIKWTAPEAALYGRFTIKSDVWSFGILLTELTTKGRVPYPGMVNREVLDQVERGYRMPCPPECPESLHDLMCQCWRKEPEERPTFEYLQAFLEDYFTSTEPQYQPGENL

[15] = ref Kyowa Hakko Kirin Co., Ltd, Tokyo, unpublished data; cited from earlier work
[16] = system: phosphorylation of Erk in HT‐29/GFP cells; experiment: In vitro signal transduction assay; type: cell-based, human; conditions: up to 30 nmol/L
Procedure, shortened: as §1

[17] = target: Met (Homo sapiens, UniProt P08581); experiment: Kinase inhibition profiling at 100 nmol/L; type: biochemical; conditions: read-out: Inhibition at 100 nmol/L
[18] = system: human sarcoma cell lines bearing the EWS/FLI‐1 chromosome translocation (TC‐71, SK‐N‐MC, SK‐ES‐1); experiment: Anti-proliferative activity; type: cell-based; conditions: 72 h
[19] = target: AurA (Homo sapiens, UniProt O14965); experiment: Kinase inhibition profiling at 100 nmol/L; type: biochemical
Sequence of AurA (O14965 whole entry): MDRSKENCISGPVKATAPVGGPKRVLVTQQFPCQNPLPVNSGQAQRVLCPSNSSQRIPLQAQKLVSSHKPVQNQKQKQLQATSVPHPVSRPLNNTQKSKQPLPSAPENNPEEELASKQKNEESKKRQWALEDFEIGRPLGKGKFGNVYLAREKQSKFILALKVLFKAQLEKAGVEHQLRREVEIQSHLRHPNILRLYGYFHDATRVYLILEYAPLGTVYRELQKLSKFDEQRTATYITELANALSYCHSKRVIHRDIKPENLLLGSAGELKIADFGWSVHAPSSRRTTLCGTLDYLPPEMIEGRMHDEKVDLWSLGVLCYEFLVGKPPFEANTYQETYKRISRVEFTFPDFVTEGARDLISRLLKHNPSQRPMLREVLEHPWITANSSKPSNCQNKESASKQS

[20] = system: HT‐29/GFP human colon cancer cells; experiment: Flow cytometric cell cycle analysis; type: cell-based
[21] = system: p381; experiment: Kinase inhibition profiling at 100 nmol/L; type: biochemical, human; conditions: p381, 100 nmol/L
[22] = system: phosphorylation of AKT in HT‐29/GFP cells; experiment: In vitro signal transduction assay; type: cell-based, human; conditions: same concentration ranges (up to 30 nmol/L)
Procedure, shortened: as §1

[23] = preliminary in vitro and in vivo studies; ref Kyowa Hakko Kirin Co., Tokyo, unpublished data; cited from earlier work
[24] = Phase I first-in-human study: pharmacokinetics; type: in vivo; conditions: for half-life / concentration at 1 day / concentration at 28 day / Cmax / Tmax / Vd/F: human, plasma; for Cmax: C max; for Tmax: T max; for Vd/F: VZ/F
[25] = target: IGF‐1R (Homo sapiens, UniProt P08069); experiment: Kinase inhibition profiling at 100 nmol/L; type: biochemical; conditions: read-out: Inhibition at 100 nmol/L
[26] = Plasma protein binding, equilibrium dialysis; type: in vitro ADME; conditions: human, pH 7.2
[27] = system: advanced solid tumors; experiment: Phase I first-in-human study: response; type: in vivo
Procedure, shortened: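 Open-label phase I in patients with refractory advanced solid tumours; oral once daily after overnight fast for 28 days, 1-week observation, then continuous daily dosing; response assessed every 8 weeks by RECIST version 1.0.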

[28] = target: EGFR (Homo sapiens, UniProt P00533); experiment: Kinase inhibition profiling at 100 nmol/L; type: biochemical; conditions: read-out: Inhibition at 100 nmol/L
Sequence of EGFR (P00533 25-1210): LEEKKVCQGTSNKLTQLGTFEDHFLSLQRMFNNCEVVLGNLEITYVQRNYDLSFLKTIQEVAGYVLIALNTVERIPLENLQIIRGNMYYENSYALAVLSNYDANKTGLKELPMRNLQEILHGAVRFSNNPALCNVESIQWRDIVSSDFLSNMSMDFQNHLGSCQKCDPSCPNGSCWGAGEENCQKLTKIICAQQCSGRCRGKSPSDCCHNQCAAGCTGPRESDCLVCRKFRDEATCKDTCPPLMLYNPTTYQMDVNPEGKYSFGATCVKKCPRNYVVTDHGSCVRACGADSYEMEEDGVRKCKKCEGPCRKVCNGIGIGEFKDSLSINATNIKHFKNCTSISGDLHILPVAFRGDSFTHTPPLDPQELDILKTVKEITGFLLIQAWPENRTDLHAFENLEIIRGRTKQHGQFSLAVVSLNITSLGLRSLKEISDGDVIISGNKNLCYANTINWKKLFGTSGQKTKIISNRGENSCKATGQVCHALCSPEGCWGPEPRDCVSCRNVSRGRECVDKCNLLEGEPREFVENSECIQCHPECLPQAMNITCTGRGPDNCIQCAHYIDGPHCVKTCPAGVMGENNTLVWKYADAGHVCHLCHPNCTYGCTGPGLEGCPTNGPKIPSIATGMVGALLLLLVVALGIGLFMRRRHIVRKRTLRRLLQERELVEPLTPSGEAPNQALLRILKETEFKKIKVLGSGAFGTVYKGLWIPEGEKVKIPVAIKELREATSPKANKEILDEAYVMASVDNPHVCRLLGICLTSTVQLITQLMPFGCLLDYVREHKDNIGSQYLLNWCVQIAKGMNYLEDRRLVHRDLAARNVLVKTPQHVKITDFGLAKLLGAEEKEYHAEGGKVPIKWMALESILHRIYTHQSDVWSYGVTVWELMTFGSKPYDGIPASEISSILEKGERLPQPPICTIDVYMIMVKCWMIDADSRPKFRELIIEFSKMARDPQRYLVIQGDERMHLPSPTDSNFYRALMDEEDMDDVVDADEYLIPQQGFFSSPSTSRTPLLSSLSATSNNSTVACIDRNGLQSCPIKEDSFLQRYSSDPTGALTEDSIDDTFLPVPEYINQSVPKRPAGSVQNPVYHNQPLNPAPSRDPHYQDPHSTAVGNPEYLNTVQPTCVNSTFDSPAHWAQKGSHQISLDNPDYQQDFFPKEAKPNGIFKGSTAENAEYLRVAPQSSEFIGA

[29] = target: Jak2 (Homo sapiens, UniProt O60674); experiment: Kinase inhibition profiling at 100 nmol/L; type: biochemical
Sequence of Jak2 (O60674 whole entry): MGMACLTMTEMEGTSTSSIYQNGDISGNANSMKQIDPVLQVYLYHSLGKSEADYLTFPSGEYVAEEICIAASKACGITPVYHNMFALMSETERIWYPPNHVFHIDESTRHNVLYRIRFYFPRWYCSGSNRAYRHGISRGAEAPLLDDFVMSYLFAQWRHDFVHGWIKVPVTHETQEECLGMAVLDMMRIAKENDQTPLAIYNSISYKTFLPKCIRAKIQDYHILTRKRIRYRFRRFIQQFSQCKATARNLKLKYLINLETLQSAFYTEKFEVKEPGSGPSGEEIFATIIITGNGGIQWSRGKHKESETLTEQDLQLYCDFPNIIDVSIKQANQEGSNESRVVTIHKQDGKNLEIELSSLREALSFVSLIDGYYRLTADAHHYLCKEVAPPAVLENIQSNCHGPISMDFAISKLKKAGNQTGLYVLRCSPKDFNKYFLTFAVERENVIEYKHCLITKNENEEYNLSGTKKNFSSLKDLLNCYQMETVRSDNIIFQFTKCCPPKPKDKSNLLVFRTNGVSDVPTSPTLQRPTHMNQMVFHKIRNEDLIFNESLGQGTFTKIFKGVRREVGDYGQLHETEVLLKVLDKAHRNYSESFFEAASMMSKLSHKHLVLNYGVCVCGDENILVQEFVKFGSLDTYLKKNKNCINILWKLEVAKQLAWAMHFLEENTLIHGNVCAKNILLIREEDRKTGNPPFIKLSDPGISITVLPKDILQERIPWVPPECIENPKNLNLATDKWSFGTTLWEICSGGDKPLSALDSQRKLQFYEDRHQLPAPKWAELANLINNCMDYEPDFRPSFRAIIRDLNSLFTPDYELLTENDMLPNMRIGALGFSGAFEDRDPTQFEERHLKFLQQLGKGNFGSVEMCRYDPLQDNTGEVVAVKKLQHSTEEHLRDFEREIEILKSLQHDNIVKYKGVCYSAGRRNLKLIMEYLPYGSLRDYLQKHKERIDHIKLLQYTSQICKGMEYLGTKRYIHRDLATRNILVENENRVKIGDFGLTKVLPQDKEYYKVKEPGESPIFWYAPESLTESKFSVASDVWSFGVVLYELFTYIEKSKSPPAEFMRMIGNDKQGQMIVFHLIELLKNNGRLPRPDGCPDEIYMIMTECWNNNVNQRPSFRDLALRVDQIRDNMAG

[30] = target: Lck (Homo sapiens, UniProt P06239); experiment: Kinase inhibition profiling at 100 nmol/L; type: biochemical; conditions: read-out: Inhibition at 100 nmol/L
Sequence of Lck (P06239 whole entry): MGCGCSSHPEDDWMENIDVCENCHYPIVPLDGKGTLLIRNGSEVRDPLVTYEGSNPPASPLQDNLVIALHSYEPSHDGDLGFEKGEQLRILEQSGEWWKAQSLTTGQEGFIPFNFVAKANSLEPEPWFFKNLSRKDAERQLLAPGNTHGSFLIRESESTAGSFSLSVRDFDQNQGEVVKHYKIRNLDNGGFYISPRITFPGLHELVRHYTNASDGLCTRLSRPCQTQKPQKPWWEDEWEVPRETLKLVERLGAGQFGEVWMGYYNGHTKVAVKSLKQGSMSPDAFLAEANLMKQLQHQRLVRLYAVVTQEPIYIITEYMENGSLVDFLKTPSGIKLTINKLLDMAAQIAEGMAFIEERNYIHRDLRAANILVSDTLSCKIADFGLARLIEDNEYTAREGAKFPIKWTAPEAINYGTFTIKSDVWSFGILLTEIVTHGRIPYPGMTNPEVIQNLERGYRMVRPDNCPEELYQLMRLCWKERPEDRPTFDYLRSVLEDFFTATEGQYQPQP

[31] = po, 37.5 mg/day, patients, oral 37.5 mg/day, Day 1 (n = 7), mean ± SD
[32] = po, 37.5 mg/day, patients, oral 37.5 mg/day, Day 28 (n = 5), mean ± SD
[33] = patients, oral 37.5 mg/day, Day 28 (n = 5), mean ± SD
[34] = patients, oral 50 mg/day, Day 28 (n = 4), mean ± SD

For Cc1ccsc1C(=O)Nc1cc(CN2CCN(C(=O)CO)CC2)ccc1/C=C/c1n[nH]c2ccccc12 [KW‐2450], the “Inhibition of IGF‐1‐induced tyrosine phosphorylation of IGF‐1R” value [1] was “complete inhibition”, the Plasma glucose level [2] was “elevated levels” and the Plasma insulin level [2] was “elevated levels”. The inhibition at 0.1 µM [3] was greater than 90%, the GI50 [4] was 380 nM and the inhibition at 0.1 µM [5] was greater than 90%. For the same molecule, the “Inhibition of in vivo IGF‐1‐induced tyrosine phosphorylation of IGF‐R” value [6] was “inhibited”, the “Inhibition at 100 nmol/L” value ([7]; TrkA, 100 nmol/L) was 101.1% and the inhibition at 0.1 µM ([7]; read-out: Inhibition at 100 nmol/L, TrkA, 100 nmol/L) was greater than 90%. For the same molecule, the inhibition at 0.1 µM [8] was 76.8%, the inhibition at 0.1 µM [9] was 95.6% and the “Hyperglycemia at pharmacologically active (lower) doses” value [10] was “hyperglycemia induced”. For the same molecule, the inhibition at 0.1 µM [11] was greater than 90%, the inhibition at 0.1 µM [12] was greater than 90% and the “In vivo growth inhibitory activity” value [13] was “modest in vivo growth inhibitory activity”. The inhibition at 0.1 µM [14] was 53.8%, the Protein bound [15] was 98.5–99.0% and the “Inhibitory activity against phosphorylation of Erk” value [16] was “without any inhibitory activity”. For the same molecule, the inhibition at 0.1 µM [17] was 33.8%, the GI50 [18] was 3.2 to 11 nM and the “Inhibition at 100 nmol/L” value ([19]; AurA, 100 nmol/L) was 99.5%. The inhibition at 0.1 µM ([19]; read-out: Inhibition at 100 nmol/L, AurA, 100 nmol/L) was greater than 90%, the Cell cycle distribution ([20]; higher concentrations of 1200 and 2000 nmol/L) was “G1 and G2/M phase accumulations” and the Cell cycle distribution ([20]; lower concentrations of 120 and 400 nmol/L) was “G1 phase accumulation”. The “Inhibition at 100 nmol/L” value [21] was “–2.5%”, the “Inhibition of phosphorylation of AKT downstream to IGF‐1R or IR” value [22] was “inhibited phosphorylation of AKT” and the “Antitumor effect in combination with lapatinib and letrozole” value [23] was “synergistic antitumor effects”. For the same molecule, the half-life ([24]; oral, 50 mg, Mean elimination half‐life, range across dose levels and day measured, patients, 37.5 and 50 mg, days 1 and 28) was 9.74 to 13 h, the concentration at 1 day ([24]; po, 37.5 mg/day) was 608 ng/mL and the concentration at 28 day ([24]; po, 37.5 mg/day) was 890 ng/mL. For the same molecule, the Cmax [24, 31] was 2330 ± 921 ng/mL, the Cmax [24, 32] was 2370 ± 1010 ng/mL and the Tmax [24, 31] was 2.29 ± 0.95 h. The Tmax [24, 32] was 1.99 ± 1.22 h, the Vd/F ([24]; po, 37.5 mg/day, patients, oral 37.5 mg/day, Day 1, n = 5, mean ± SD) was 19.6 ± 2.91 L and the Vd/F ([24]; po, 37.5 mg/day, patients, oral 37.5 mg/day, Day 28, n = 4, mean ± SD) was 23.7 ± 3.89 L. The half-life ([24]; po, 37.5 mg/day, t 1/2, patients, oral 37.5 mg/day, Day 1, n = 5, mean ± SD) was 10.1 ± 3.08 h, the half-life ([24]; po, 37.5 mg/day, t 1/2, patients, oral 37.5 mg/day, Day 28, n = 4, mean ± SD) was 9.74 ± 2.69 h and the concentration at 1 day ([24]; po, 50 mg/day) was 671 ng/mL. The concentration at 28 day ([24]; po, 50 mg/day) was 701 ng/mL, the “Mean maximum plasma concentration, molar equivalent” value ([24]; patients, 37.5 mg/day, days 1 and 28) was 3385 to 3440 nmol/L and the “Mean elimination half‐life, range across dose levels and day measured” value ([24]; patients, 37.5 and 50 mg, days 1 and 28) was 10 to 13 h. For the same molecule, the “C min (trough plasma concentration)” value ([24]; patients, oral 37.5 mg/day, Day 1 (n = 7), mean ± SD) was 608 ± 679 ng/mL, the CL/F ([24]; patients, oral 37.5 mg/day, Day 1, n = 5, mean ± SD) was 1.45 ± 0.53 L/h and the “C min (trough plasma concentration)” value [24, 33] was 890 ± 1173 ng/mL. The CL/F [24, 33] was 1.56 ± 0.88 L/h, the “R, accumulation ratio (AUC0–24 on day 28/AUC0–24 on day 1)” value [24, 33] was 1.57 and 1.57 ± 0.80 and the “C min (trough plasma concentration)” value ([24]; patients, oral 50 mg/day, Day 1 (n = 6), mean ± SD) was 671 ± 517 ng/mL. For the same molecule, the CL/F ([24]; patients, oral 50 mg/day, Day 1, n = 5, mean ± SD) was 1.48 ± 0.97 L/h, the “C min (trough plasma concentration)” value [24, 34] was 701 ± 462 ng/mL and the CL/F [24, 34] was 1.69 ± 0.47 L/h. The “R, accumulation ratio (AUC0–24 on day 28/AUC0–24 on day 1)” value [24, 34] was 1.27 and 1.27 ± 0.37, the inhibition at 0.1 µM [25] was 94.1% and the fraction unbound at 6 h [26] was 0.009 to 0.016. For the same molecule, the “Median progression‐free survival” value ([27]; 37.5 mg/day) was 65.0 days, the “Patients with stable disease” value ([27]; 37.5 mg/day) was 1 n and the “Median progression‐free survival” value ([27]; 50 mg/day) was 141 days. The “Patients with stable disease” value ([27]; 50 mg/day) was 3 n, the “Complete or partial responses” value ([27]; 10 patients evaluable for response) was “no complete or partial responses” and the “Patients with stable disease” value ([27]; 10 patients evaluable for response, both doses) was 40%. For the same molecule, the “Median progression‐free survival” value ([27]; overall) was 66.5 days, the inhibition at 0.1 µM [28] was 2.5% and the “Inhibition at 100 nmol/L” value ([29]; Jak2, 100 nmol/L) was 93.4%. The inhibition at 0.1 µM ([29]; read-out: Inhibition at 100 nmol/L, Jak2, 100 nmol/L) was greater than 90% and the inhibition at 0.1 µM [30] was 33.7%.
